NPY Y2 blocker = NPY-Y2 receptor antagonists, primary screen, cell-based | Neuropeptide Y receptor type 2 (Homo sapiens), P49146 | NPY-Y2 expressing cells, antagonist mode | inhibition, % at 2.7 µM | hit rate 0.99% among 140,000 | AID 793, 2007;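 further: 0% = vehicle with agonist challenge and 100% = reference antagonist with challenge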
Target sequence (P49146 whole entry, looked up): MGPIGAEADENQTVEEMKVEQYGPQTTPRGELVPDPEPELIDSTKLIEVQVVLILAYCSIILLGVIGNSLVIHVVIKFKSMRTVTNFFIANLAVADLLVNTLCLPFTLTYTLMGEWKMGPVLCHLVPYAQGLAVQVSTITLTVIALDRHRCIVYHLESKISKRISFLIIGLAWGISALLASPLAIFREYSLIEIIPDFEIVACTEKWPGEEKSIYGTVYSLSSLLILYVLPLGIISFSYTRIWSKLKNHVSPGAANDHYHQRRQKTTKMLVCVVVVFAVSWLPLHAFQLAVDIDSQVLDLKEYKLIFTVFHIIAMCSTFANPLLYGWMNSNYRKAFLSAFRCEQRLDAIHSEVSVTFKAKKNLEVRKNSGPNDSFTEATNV
NPY1 pot ag = NPY-Y1 receptor potentiators or agonists, primary screen, cell-based. hit rate 0.37% among 220,000. NPY-Y1 expressing cells, potentiator/agonist activation. AID 1304, 2008. activation, % at 3.6 µM; in the data active means activation above about 33%, passing the limit was not always enough;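 further: cells stimulated with NPY at EC10 then isoproterenol at EC100; 0% = low agonist plus stimulus and 100% = saturating agonist plus stimulus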
NPY-Y1 antag = NPY-Y1 receptor antagonists, primary screen, cell-based. hit rate 1% among 200,000. AID 1040, 2008. Neuropeptide Y receptor type 1 (Homo sapiens), P25929. inhibition, % at 3.6 µM. HEK293-CNG Y1 cells, membrane potential fluorescence; NPY at EC95, then isoproterenol;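 active means inhibition above the campaign mean inhibition of all tested compounds plus 3 SD, cut at about 20% in these data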;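 further: 0% = DMSO wells given NPY plus isoproterenol and 100% = isoproterenol alone without NPY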
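material = HEK293 cells with Y1 receptor plus CNG channel | also added = NPY 25 nM then isoproterenol 1 µM plus Ro 20-1724 25 µM | schedule = dye 3 h, compound 60 min room temperature, stimulation 45 min | measured by = membrane potential fluorescence | benchmarks = high control isoproterenol alone, low control NPY with isoproterenol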
NPY-Y2 PAM-ag = NPY-Y2 potentiators or agonists, primary screen, cell-based; activation, % at 3.6 µM; hit rate 0.45% among 220,000; cells expressing NPY-Y2, potentiator/agonist read-out; AID 1359, 2008; Neuropeptide Y receptor type 2 (Homo sapiens), P49146; in the data active means activation above about 27%;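 further: cells stimulated with NPY near EC25 plus isoproterenol at EC100; 0% = vehicle plus submaximal agonist and 100% = vehicle plus saturating agonist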
NPY-Y1 ant conf = NPY-Y1 receptor antagonists, retest of hits, confirmation, HEK293-CNG cells, membrane potential fluorescence, triplicate; hit rate 21% among 1,200; cAMP; NPY challenge against isoproterenol-raised cAMP; shares compounds with NPY-Y1 antag; inhibition, % at 3.6 µM; in the data active means inhibition above about 20%;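 further: 0% = vehicle with agonist plus stimulus and 100% = stimulus alone without agonist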
NPY2 antag ctr = NPY-Y2 receptor antagonists, selectivity check, confirmation, counter-screen for NPY-Y1 antagonist project, HEK293-CNG cells, membrane potential fluorescence, triplicate; shares compounds with NPY-Y1 antag; antagonism; cells given NPY, then isoproterenol; inhibition, % at 3.6 µM; hit rate 28% among 1,200; AID 1255, 2008;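 further: 0% = DMSO with agonist challenge and 100% = reference antagonist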
* = called active by the depositor; · = no result shown; ! = not confirmed by another sample. Only some compounds are listed: those with a hit (about 1.8% of all), similar ones and a draw of the others. Unless noted, no stated cut-off is given here; in the data, active means inhibition above about 17%; inactive means the rest.

SMILES | NPY Y2 blocker | NPY1 pot ag | NPY-Y1 antag | NPY-Y2 PAM-ag | NPY-Y1 ant conf | NPY2 antag ctr
COc1ccc2c(c1)C(C)=CC(C)(C)N2C(=O)C(C)N1C(=O)c2ccccc2C1=O (stereo not given) | 4 | 4 | 10 | -19 | · | ·
CCOC(=O)c1c(C)n(C)c2ccc(O)c(CN3CCN(C)CC3)c12 | 4 | -13 | 5 | -2 | · | ·
CCOc1ccccc1OCC(=O)NCCc1ccc(S(N)(=O)=O)cc1 | · | 0 | -2 | -13 | · | ·
Clc1ccc(OCCN2CCN(c3ncnc4sccc34)CC2)cc1 | 8 | -46 | 26* | -3 | 20 | 20*
O=C(CSc1ccc2c(c1)OCCO2)NCCc1ccc(Cl)cc1Cl | 12 | -44 | 20* | -21 | 8 | 7
Cc1nc(-c2ccccc2Cl)sc1C(=O)/C=C/N(C)C | · | -6 | 3 | 8 | · | ·
O=C(NCC(=O)N(Cc1ccco1)C(C(=O)NC1CCCC1)c1ccncc1)c1cccs1 (stereo not given) | 3 | 4 | 3 | 6 | · | ·
Cc1ccc(-n2nc(C)c3cc(C(=O)O)sc32)cc1 | 5 | -3 | 8 | 2 | · | ·
O=C(NC1CCCCC1)C(c1cccs1)N(Cc1cccs1)C(=O)c1ccco1 (stereo not given) | 11 | -25 | 47* | -20 | 14 | 11
COc1ccc(/C=C/CN2CCC(CO)(Cc3ccccc3Cl)CC2)cc1 | · | -47 | 30* | -22 | 13 | 18*
COc1cc(C)c(C)cc1S(=O)(=O)N1CCN(Cc2ccc3c(c2)OCO3)CC1 | 11 | -43 | 24* | -23 | 13 | 11
C/C=C/c1ccccc1OCc1ccc(C(=O)O)o1 | 14 | -25 | 22* | -24 | 16 | 12
Cc1ccccc1N1CCN(c2ncnc3c2cnn3Cc2ccc(Cl)cc2)CC1 | 7 | -37 | 29* | -8 | 10 | 17*
COc1ccccc1NC(=O)COc1ccc(Br)cc1CNCCCN1CCOCC1 | · | -11 | 22* | -4 | 12 | 15
c1csc(-c2nn3c(C4COc5ccccc5O4)nnc3s2)c1 (stereo not given) | 2 | -26 | 24* | -15 | 7 | 7
O=C1CCc2cc(OCCCCc3nnnn3C3CCCCC3)ccc2N1 | 7 | -70 | 43*! | -21 | 26* | 46*
COc1ccc(-c2cc(C(F)(F)F)n3ncc(C(=O)O)c3n2)cc1OC | 4 | -7 | -3 | 21 | · | ·
Cc1[nH]nc2c1C1(C(=O)N(Cc3ccc(Cl)cc3)c3ccccc31)C(C#N)=C(N)O2 (stereo not given) | 2 | 7 | -4 | 7 | · | ·
COC(=O)c1ccc(COC(=O)CNC(=O)c2ccc(-c3ccccc3)cc2)cc1 | 4 | -7 | 21* | -7 | -2 | 2
COc1ccc(N=c2oc3cc(O)ccc3cc2C(=O)NCC2CCCO2)cc1 (stereo not given) | 17 | -17 | 33* | -9 | 11 | 6
Cc1ccc(Cl)cc1N1CCN(C(c2cccnc2)c2nnnn2C2CCCCC2)CC1 (stereo not given) | 1 | 10 | -1 | 7 | · | ·
N#CCOC(=O)c1c2c(nc3ccccc13)CCC2 | · | 12 | -3 | 6 | · | ·
O=c1[nH]c2ccc(S(=O)(=O)NCc3ccccc3)cc2[nH]1 | · | -4 | -6 | 2 | · | ·
Clc1ccc(-c2csc3ncnc(NCCN4CCOCC4)c23)cc1 | 5 | 1 | -6 | -5 | · | ·
Cc1ccc(/C=C2/SC(=O)NC2=S)o1 | · | -12 | 3 | 3 | · | ·
Cc1cc(NC(=O)c2c(F)cccc2F)n(-c2nc3ccccc3[nH]2)n1 | 8 | -17 | -1 | -6 | · | ·
COc1ccc(CC2(CO)CCN(C(C)Cc3ccc(Cl)cc3)CC2)cc1 (stereo not given) | · | -35 | 26* | -89 | 16 | 21*
CCc1nc(N[C@@H](CC(C)C)C(=O)O)c2oc3ccccc3c2n1 | 14 | -20 | 26* | -20 | 14 | 23*
Cc1ccc(C(=O)CSc2nnc(COc3cccc(C)c3)o2)cc1 | 13 | -43 | 21* | -24 | 10 | 10

Compound activity as filed in PubChem.
